Consider seven compounds from ChEMBL document CHEMBL4043223, “Structure-activity relationship study of small molecule inhibitors of the DEPTOR-mTOR interaction” (Bioorg Med Chem Lett, 2017).

Structures are written as SMILES. Active and inactive are the calls of the source. No cut-off for these calls is given here.

In data set [1] the target is DEP domain-containing mTOR-interacting protein (Homo sapiens) (UniProt Q8TB45). As to the kind of experiment: Inhibition of DEPTOR in human RPMI8226 cells assessed as upregulation of mTORC1-dependant p21 expression at 0.5 to 2 uM after 6 hrs by Western blot analysis. It is filed as cell-based.
Chain of DEP domain-containing mTOR-interacting protein (Homo sapiens) (Q8TB45 whole entry, the tested form may be a part): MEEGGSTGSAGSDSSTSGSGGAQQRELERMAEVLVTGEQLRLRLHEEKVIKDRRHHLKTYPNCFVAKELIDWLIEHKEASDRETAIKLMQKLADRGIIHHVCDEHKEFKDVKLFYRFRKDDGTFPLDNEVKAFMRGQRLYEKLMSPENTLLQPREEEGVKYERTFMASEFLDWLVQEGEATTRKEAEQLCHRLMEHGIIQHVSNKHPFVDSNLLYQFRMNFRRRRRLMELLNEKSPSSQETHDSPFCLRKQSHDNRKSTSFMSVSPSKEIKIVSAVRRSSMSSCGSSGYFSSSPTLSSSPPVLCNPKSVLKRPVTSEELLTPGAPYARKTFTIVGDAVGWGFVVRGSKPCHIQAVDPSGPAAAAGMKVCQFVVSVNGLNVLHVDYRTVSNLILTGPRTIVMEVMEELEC
Data set [2] concerns RPMI-8226. As to the kind of experiment: Cytotoxicity against human RPMI8226 cells after 48 hrs by MTT assay. The format is functional, cell-based. Particulars: RPMI-8226, 48 h. In outline:
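MTT in RPMI-8226 cells: 1–2 × 10^4 cells per well in complete medium, exposed 48 h to a range of compound concentrations. MTT reduction to formazan read at 570 nm. Quadruplicate wells per group; OD given as % of DMSO-only control set at 100%. IC50 taken from the concentration series.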

The subject of a further data set is MM1.S. As to the kind of experiment: Cytotoxicity against human MM1S cells after 48 hrs by MTT assay. It is filed as functional, cell-based. In a few lines: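 MM1.S myeloma cells (DEPTOR-over-expressing) in 48 h MTT: 1–2 × 10^4 cells per well, graded compound concentrations, formazan at 570 nm. Quadruplicate wells; survival as % of DMSO control; IC50 derived from the concentration range.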

Data set [3] concerns the target DEP domain-containing mTOR-interacting protein (Homo sapiens) (UniProt Q8TB45). The data set is described as follows: Inhibition of mTOR binding to DEPTOR in human RPMI8226 cells assessed as increase in mTORC1-associated p70 phosphorylation at […] after 6 hrs by Western blot analysis. The format is cell-based.
The test system of data set [4] is RPMI-8226. The data set is described as follows: Induction of apoptosis in human RPMI8226 cells assessed as caspase3 activation at 0.12 to 2 uM after 48 hrs by cytofix/cytoperm staining based flow cytometry. It is filed as functional, cell-based. In outline:
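Caspase-3 flow cytometry 48 h after drug exposure of 8226 cells. 10^6 cells washed in PBS, fixed and permeabilized in cytofix/cytoperm, stained 30 min with PE-conjugated anti-active-caspase-3 (1:5 dilution). % apoptosis = drug-treated minus DMSO-control positives; mean ± SD, n = 4.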

A further data set relates to PBL. The data set is described as follows: Cytotoxicity against PBL (unknown origin) after 48 hrs by MTT assay. The format is cell-based. In outline: (§1)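 Normal peripheral blood lymphocytes tested head-to-head with 8226 myeloma cells in 48 h MTT assays. […] Therapeutic index = IC50(PBL)/IC50(8226).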
Data set [5] in a line: Therapeutic index, ratio of IC50 for PBL (unknown origin) to IC50 for human RPMI8226 cells. In outline: as §1
Data set [6] addresses DEP domain-containing mTOR-interacting protein (Homo sapiens) (UniProt Q8TB45). The data set is described as follows: Inhibition of mTOR binding to DEPTOR in human RPMI8226 cells assessed as increase in mTORC1-associated p70 phosphorylation at 1 uM after 6 hrs by Western blot analysis. It is filed as cell-based. In outline:
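8226 cells exposed 6 h to compound, DMSO in untreated controls. Lysates run on 12.5% SDS-PAGE, transferred to PVDF, probed for phospho- and total p70. Densitometric phospho/total ratio expressed as fold versus parent compound B set at 1; mean ± SD, n = 4.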

Data set [7] concerns RPMI-8226. The data set is described as follows: Cytotoxicity against human RPMI8226 cells at 1 to 2 uM after 6 hrs by MTT assay. The format is cell-based. The settings on record: rpmi-8226, 6 h.
Data set [8] relates to RPMI-8226. The data set is described as follows: Cytotoxicity against human RPMI8226 cells at 0.5 uM after 6 hrs by MTT assay. It is filed as cell-based. The settings on record: rpmi-8226, 6 h.
For data set [9], the system named is RPMI-8226. The data set is described as follows: Cytotoxicity against human RPMI8226 cells at 0.05 to 0.2 uM after 6 hrs by MTT assay. It is filed as cell-based. Particulars: rpmi-8226, 6 h.
The target in data set [10] is DEP domain-containing mTOR-interacting protein (Homo sapiens) (UniProt Q8TB45). The data set is described as follows: Inhibition of mTOR binding to DEPTOR in human RPMI8226 cells at 1 uM treated 6 hrs followed by DEPTOR immunoprecipitation by immunoblotting analysis. The format is cell-based. In a few lines: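 RPMI8226 myeloma cells exposed to compound or DMSO for 6 h; DEPTOR immunoprecipitated from cell extracts, and precipitates immunoblotted for DEPTOR and co-precipitated mTOR. Proteins resolved by 12.5% SDS-PAGE, transferred to PVDF and detected with specific antibodies.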

Data set [11] has the same target. The data set is described as follows: Inhibition of mTOR binding to DEPTOR in human RPMI8226 cells at 0.5 uM treated 6 hrs followed by DEPTOR immunoprecipitation by immunoblotting analysis. It is filed as cell-based. In a few lines:
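Co-immunoprecipitation: 8226 cells treated 6 h with DMSO or 0.5 µM compound. DEPTOR immunoprecipitated; precipitates immunoblotted for DEPTOR and bound mTOR.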

For data set [12] the target is unchanged. The data set is described as follows: Inhibition of mTOR binding to DEPTOR in human RPMI8226 cells assessed as increase in mTORC2-associated AKT phosphorylation at S473 residue by Western blot analysis. It is filed as cell-based.
For data set [13], the system named is RPMI-8226. The data set is described as follows: Cytotoxicity against RAPTOR knockdown human RPMI8226 cells at 0.12 to 1 uM after 48 hrs by MTT assay. It is filed as functional, cell-based. In outline: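 8226 cells infected with lentivirus carrying shRAPTOR or control shSCRAMBLE, knockdown confirmed by immunoblot. Cells then incubated with increasing compound concentrations; MTT read-out after 48 h, formazan at 570 nm, as % of DMSO control.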

Data set [14] has as its system RPMI-8226. As to the kind of experiment: Cytotoxicity against human RPMI8226 cells after 48 hrs in presence of mTOR inhibitor pp242 by MTT assay. It is filed as functional, cell-based.
For data set [15], the system named is RPMI-8226. The data set is described as follows: Induction of apoptosis in human RPMI8226 cells assessed as caspase3 activation in presence of mTOR inhibitor pp242 by cytofix/cytoperm staining based flow cytometry. It is filed as functional, cell-based.
For data set [16], the target named is DEP domain-containing mTOR-interacting protein (Homo sapiens) (UniProt Q8TB45). The data set is described as follows: Inhibition of mTOR binding to DEPTOR in human RPMI8226 cells assessed as increase in mTORC1-associated 4E-BP1 phosphorylation by Western blot analysis. It is filed as cell-based.
The target is the same in data set [17]. The data set is described as follows: Inhibition of mTOR binding to DEPTOR in human RPMI8226 cells assessed as increase in mTORC1-associated S6 phosphorylation by Western blot analysis. It is filed as cell-based.
For data set [18] the target is unchanged. The data set is described as follows: Inhibition of mTOR binding to DEPTOR in human RPMI8226 cells assessed as increase in mTORC2-associated SGK phosphorylation by Western blot analysis. The format is cell-based.
The target is the same in data set [19]. The data set is described as follows: Inhibition of mTOR binding to DEPTOR in human RPMI8226 cells assessed as decrease in AKT phosphorylation at […] residue by Western blot analysis. The format is cell-based.
In data set [20] the test system is Mus musculus. The data set is described as follows: Toxicity in mouse xenografted with human RPMI8226 cells assessed as effect on RBC level at 20 mg/kg, ip administered daily for 3 days measured post last dose. The settings on record: in vivo, 72 h. It is filed as organism-based. In outline:
(§2)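 Immunodeficient mice inoculated subcutaneously with 8226 myeloma cells. Once tumors reached 500 mm3, daily treatment at 20 mg/kg was started.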

For data set [21], the system named is Mus musculus. As to the kind of experiment: Toxicity in mouse xenografted with human RPMI8226 cells assessed as effect on WBC level at 20 mg/kg, ip administered daily for 3 days measured post last dose. The format is organism-based. The settings on record: in vivo, 72 h. In a few lines:
as §2

Data set [22] deals with Mus musculus. As to the kind of experiment: Toxicity in mouse xenografted with human RPMI8226 cells assessed as effect on platelet level at 20 mg/kg, ip administered daily for 3 days measured post last dose. The format is organism-based. The settings on record: in vivo, 72 h. In a few lines: as §2
Data set [23] has as its system RPMI-8226. As to the kind of experiment: Anti-tumor activity against human RPMI8226 cells xenografted in mouse assessed as reduction in tumor growth at 20 mg/kg, ip administered daily for 3 days measured post last dose. The format is functional, organism-based. In a few lines:
as §2

The species entered for another data set is Homo sapiens. The data set is described as follows: Activation of mTORC1 in DEPTOR knockdown human RPMI8226 cells assessed as increase in p70 phosphorylation. In outline:
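DEPTOR silenced in 8226 cells by shRNA lentivirus, with shScramble-transfected cells as control. Cells drug-treated, then p70 phosphorylation assessed by immunoblot.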

`CC(C)(C)C(=O)NN=C1C(Cl)=C(Cl)C(Cl)=C1Cl`: the inhibition result in data set [1], in [3] and in data set [6] was “Active” in each case. In addition, the half-inhibitory concentration (IC50) in the data set on RPMI-8226 [2] was 0.09 to 0.12 µM; in the data set with MM1.S, 2 µM; with PBL, 1.25 µM. In addition, the outcome in the data set on RPMI-8226 [4] was Active. For the same compound, the “Ratio IC50” value in data set [5] is reported as 14.

Consider `O=C(NN=C1C(Cl)=C(Cl)C(Cl)=C1Cl)c1ccccc1`, for which the Activity entry is reported as “Toxic” in the data set with RPMI-8226 [7], “Toxic” in the data set with RPMI-8226 [8] and “Non-Toxic” in the data set with RPMI-8226 [9]. Moreover, the figures for the IC50 in the data set on RPMI-8226 [2] and with MM1.S were 0.6 µM and 0.8 µM, respectively.

For `NN=C1C(Cl)=C(Cl)C(Cl)=C1Cl`, the half-maximal inhibitory concentration (IC50) in the data set on RPMI-8226 [2] is 1.3 to 1.5 µM; in the data set with MM1.S, 3 µM; in the data set with PBL it was 20 µM. Further, the outcome in the data set with RPMI-8226 [4] was Active. Also, the “Ratio IC50” value in [5] turned out to be 14.3. In addition, the inhibition result in data set [10] and in [6] was “Active” throughout. Besides, the inhibition entry in [11] is “inactive”.

For `CC(C)(C)OC(=O)NN=C1C(Cl)=C(Cl)C(Cl)=C1Cl`, the inhibition result in data set [12], in data set [1], in data set [3], in [11], in data set [16] and in data set [17] was “Active” throughout. For the same compound, the inhibition result in data set [18], in [19] and in data set [6] was “Active” throughout. Also, the IC50 in the data set on RPMI-8226 [2] is 0.1 to 0.11 µM; with MM1.S, 0.6 µM; with PBL it was 5 µM. The result in the data set on RPMI-8226 [4] was Active. For the same compound, the “Ratio IC50” value in data set [5] turned out to be 45.5. For the same compound, the outcome in the data set on RPMI-8226 [13], with RPMI-8226 [14] and in the data set on RPMI-8226 [15] was inactive.

As to `FC(F)(F)c1cccc(NN=C2C(Cl)=C(Cl)C(Cl)=C2Cl)c1`, the inhibition entry in data set [12], in data set [1], in [3], in data set [11], in data set [16] and in data set [17] was “Active” throughout. Moreover, the inhibition result in data set [18], in data set [19] and in data set [6] was “Active” in each case. The concentration for half-maximal inhibition (IC50) with RPMI-8226 [2] was 0.11 to 0.17 µM; in the data set with MM1.S, 1 µM; with PBL it was 15 µM. The outcome with RPMI-8226 [4] and in the data set with RPMI-8226 [23] was Active. Further, the “Ratio IC50” value in data set [5] is listed as 136. Moreover, the result in the data set with RPMI-8226 [13], in the data set with RPMI-8226 [14], with RPMI-8226 [15] and in the data set listed under Homo sapiens was inactive. In addition, the Activity entry in the data set on Mus musculus [20], in the data set on Mus musculus [21] and with Mus musculus [22] was “Non-Toxic” in each case.

In the case of `Fc1ccc(NN=C2C(Cl)=C(Cl)C(Cl)=C2Cl)cc1`, the half-maximal inhibitory concentration (IC50) is 0.6 to 0.7 µM with RPMI-8226 [2], 1.3 µM in the data set with MM1.S and 20 µM in the data set with PBL. The inhibition result in data set [3], in [11] and in data set [6] was “Active” each time. In the data set with RPMI-8226 [4], the result was Active. Moreover, the “Ratio IC50” value in data set [5] is listed as 33. The result in the data set on RPMI-8226 [13] was inactive.

With `O=C(c1ccc(F)cc1)N(N=C1C(Cl)=C(Cl)C(Cl)=C1Cl)C(=O)c1ccc(F)cc1`, the inhibition entry in data set [1], in data set [3] and in data set [6] was “Active” in each case. Further, the IC50 in the data set with RPMI-8226 [2] is 0.2 to 0.25 µM; in the data set on MM1.S, 0.3 µM; in the data set with PBL, 2 µM. In addition, the outcome with RPMI-8226 [4] was Active. Moreover, the “Ratio IC50” value in data set [5] is 10.
